These results are taken from ChEMBL document CHEMBL4177540, “Corymbulosins D-H, 2-Hydroxy- and 2-Oxo-clerodane Diterpenes from the Bark of Laetia corymbulosa” (J Nat Prod, 2017).

Bounds are passed on as bounds.

The IC50 is the concentration needed to halve the response being measured. Higher therefore signals a need for much substance.

Common to all, as to assay type: functional, cell-based
The subject of one test is MDA-MB-231. Briefly: Antiproliferative activity against human MDA-MB-231 cells incubated for 72 hrs by SRB assay. The note with it: MDA-MB-231, 72 h. On the technique in general: In SRB staining, fixed cells bind dye roughly in proportion to their protein.
A further test relates to MCF7. Briefly: Antiproliferative activity against human MCF7 cells incubated for 72 hrs by SRB assay. Particulars: MCF7, 72 h. A digest of the protocol: (§1)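 Cells in RPMI-1640 with 2 mM L-glutamine, 25 mM HEPES, 10% FBS, streptomycin and penicillin. Seeded at 4,000−12,000 cells per well, then exposed to compound for 72 h. Fixed with 10% trichloroacetic acid, stained with 0.04% SRB, dye taken up in 10 mM Tris base, absorbance read at 515 nm. IC50 is 50% reduction versus untreated cells, from at least three independent experiments run in duplicate.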

A short description of test [1]: Antiproliferative activity against human KBVIN cells incubated for 72 hrs by SRB assay. A digest of the protocol:
as §1

In the next test the test system is A549. As to the kind of experiment: Antiproliferative activity against human A549 cells incubated for 72 hrs by SRB assay. The note with it: A549, 72 h.
In another test the test system is KB. Briefly: Antiproliferative activity against human KB cells incubated for 72 hrs by SRB assay.

For the molecule `C=CC(=C)CC[C@]1(C)[C@H](C)C[C@H](OC(=O)CCCCCCCCC)[C@@]23C(=C[C@@H](O)C[C@@H]12)[C@@H](OC(C)=O)O[C@H]3OC(C)=O`, the IC50 was determined as 5.4 µM in the test with MDA-MB-231; 5.4 µM in the test on MCF7; 4.8 µM in test [1]; 5.3 µM with A549; 4.5 µM in the test on KB.

Turning to `C=CC(=C)CC[C@]1(C)[C@H](C)C[C@H](OC(=O)/C=C\C=C/CCCCC)[C@@]23C(=C[C@@H](O)C[C@@H]12)[C@@H](OC(C)=O)O[C@H]3OC(C)=O`, the IC50 came to 5.1 µM in the test on MDA-MB-231; 5.2 µM with MCF7; 4.8 µM in test [1]; 4.8 µM with A549; 4.9 µM with KB.

For the molecule `C=CC(=C)CC[C@]1(C)[C@H](C)C[C@H](OC(=O)CCCCCCCCC)[C@@]23C(=C[C@H](O)C[C@@H]12)[C@@H](OC(C)=O)O[C@H]3OC(C)=O`, the IC50 with MDA-MB-231 is 5.2 µM; with MCF7, 5 µM; in test [1], 4.9 µM; with A549, 4.7 µM; in the test on KB it was 5 µM.

Take `C=CC(=C)CC[C@]1(C)[C@H](C)C[C@H](OC(=O)/C=C\C=C/CCCCC)[C@@]23C(=C[C@H](O)C[C@@H]12)[C@@H](OC(C)=O)O[C@H]3OC(C)=O`: the IC50 is 4.8 µM in the test on MDA-MB-231; 4.8 µM in the test on MCF7; 4.9 µM in test [1]; 4.6 µM in the test on A549; 4.8 µM with KB.

Consider `C=CC(=C)CC[C@]1(C)[C@H](C)C[C@H](OC(=O)CCCCCCC)[C@@]23C(=C[C@H](O)C[C@@H]12)[C@@H](OC(C)=O)O[C@H]3OC(C)=O`, for which the IC50 with MDA-MB-231 was 5.1 µM; in the test with MCF7 it was 4.9 µM; in test [1] it was 4.9 µM; with A549 it was 4.7 µM; in the test on KB it was 5 µM.

For `C=CC(=C)CC[C@]1(C)[C@H](C)C[C@H](OC(=O)CCCCCCCCC)[C@@]23C(=CC(=O)C[C@@H]12)[C@@H](OC(C)=O)O[C@H]3OC(C)=O`, the 50% inhibitory concentration (IC50) was above 10 µM in the test with MDA-MB-231; 8.3 µM in the test with MCF7; 9.8 µM in test [1]; above 10 µM in the test with A549; 5.9 µM in the test with KB.
